Results from ChEMBL document CHEMBL2062382, “Bicyclic C21 terpenoids from the marine sponge Clathria compressa” (J Nat Prod, 2012).
Converted amounts (≈) assume the structure as drawn. The source made the active and inactive calls. No cut-off for these calls is given here.

Assays:
Staphylococcus aureus [1] = assay: Antibacterial activity against methicillin-resistant Staphylococcus aureus ATCC 33591 after 20 hrs by broth microdilution method; type: functional; details: ATCC 33591, 20 h
Summary of the method: (§1)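 ATCC strains grown on Müller-Hinton agar 37 °C 24 h, then in Müller-Hinton broth 37 °C 24 h. MIC by two-fold serial broth microdilution, 0.01 to 128 μg/mL; samples dissolved in 5% DMSO in water, final DMSO below 0.5% in all wells, duplicate. Mid-log cells at initial A600 0.001; read after 20 h at 37 °C with gentle shaking. Methicillin control included.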

Klebsiella pneumoniae = assay: Antibacterial activity against Klebsiella pneumoniae ATCC 10031 at 128 ug/ml after 20 hrs by broth microdilution method; type: functional, organism-based
Summary of the method: (§2)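 Strains are grown on Müller-Hinton agar at 37 °C for 24 h, then in Müller-Hinton broth at 37 °C for 24 h. Mid-log cells at an initial 600 nm absorbance of 0.001 are exposed to two-fold serial dilutions from 0.01 to 128 µg/mL, in duplicate. Samples are dissolved in 5% DMSO/H2O, giving final DMSO below 0.5% in wells and matched in controls. Methicillin is the reference. MIC is read after 20 h at 37 °C with gentle shaking.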

Staphylococcus aureus [2] = assay: Antibacterial activity against Staphylococcus aureus ATCC 6538P after 20 hrs by broth microdilution method; type: functional; summary of the method: as §2
Staphylococcus aureus [3] = assay: Antibacterial activity against vancomycin-resistant Staphylococcus aureus after 20 hrs by broth microdilution method; type: functional; summary of the method: as §1
[4] = Cytotoxicity against human BG02 cells at 40 uM; type: cell-based; details: bg02, 40 µM
Summary of the method: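 Growth inhibition of human embryonic stem cells (BG02) was tracked by real-time cell electronic sensing (RT-CES) in a 96-well format, with each compound tested at 40 µM.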

Escherichia coli = assay: Antibacterial activity against Escherichia coli KCTC 1923 at 128 ug/ml after 20 hrs by broth microdilution method; type: functional, organism-based
Staphylococcus aureus [5] = assay: Antibacterial activity against methicillin-resistant Staphylococcus aureus ATCC 33591 up to 128 ug/ml after 20 hrs by broth microdilution method; type: functional, organism-based; summary of the method: as §1
Staphylococcus aureus [6] = assay: Antibacterial activity against Staphylococcus aureus ATCC 6538P up to 128 ug/ml after 20 hrs by broth microdilution method; type: functional, organism-based; summary of the method: as §2
Staphylococcus aureus [7] = assay: Antibacterial activity against vancomycin-resistant Staphylococcus aureus up to 128 ug/ml after 20 hrs by broth microdilution method; type: functional, organism-based; summary of the method: as §1

In the case of `C=C1CC[C@@H]2[C@](C)(CCC[C@@]2(C)/C=C/C=C(C)C)[C@H]1CC(=O)O` (relative stereo), the MIC (Staphylococcus aureus [1]) was 64 mg/L (≈ 202 µM), the Activity (Klebsiella pneumoniae) was “inactive” and the MIC (Staphylococcus aureus [2]) was 32 mg/L (≈ 101 µM). For the same compound, the MIC (Staphylococcus aureus [3]) was 64 mg/L (≈ 202 µM), the Activity [4] was “Non-toxic” and the Activity (Escherichia coli) was “inactive”.

For `C=C1CC[C@@H]2[C@](C)(CCC[C@@]2(C)/C=C/C(O)C(C)(C)O)[C@H]1CC(=O)NCCS(=O)(=O)O` (relative stereo), the Activity (Staphylococcus aureus [5]) was “inactive”, the Activity (Klebsiella pneumoniae) was “inactive” and the Activity (Staphylococcus aureus [6]) was “inactive”. For the same compound, the Activity (Staphylococcus aureus [7]) was “inactive”, the Activity [4] was “Non-toxic” and the Activity (Escherichia coli) was “inactive”.

In the case of `C=C1CC[C@@H]2[C@](C)(CCC[C@@]2(C)/C=C/C=C(C)C)[C@H]1CC(=O)NCCS(=O)(=O)O` (relative stereo), the Activity (Staphylococcus aureus [5]) was “inactive”, the Activity (Klebsiella pneumoniae) was “inactive” and the Activity (Staphylococcus aureus [6]) was “inactive”. The Activity (Staphylococcus aureus [7]) was “inactive”, the Activity [4] was “Non-toxic” and the Activity (Escherichia coli) was “inactive”.
